# Measured values published in ChEMBL document CHEMBL3228007, “Ergot alkaloids. Synthesis of nitrosourea derivatives of ergolines as potential anticancer agents” (J Med Chem, 1979).
# What was measured:
# Mus musculus [1] = test: Toxicity in mouse allografted with mouse L1210 cells assessed as change in body weight at 50 mg/kg relative to control; type: organism-based; parameters: dose 50 mg/kg; conditions: in vivo
# In short: (§1)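 Mice bearing L1210 leukemia, six per dose group, given compound as a suspension across a range of mg/kg doses. Antitumor read-out is T/C, with cures per group recorded. Toxicity is judged by body weight loss, with loss over 4 g flagged.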
# L1210 [2] = test: Antitumor activity against mouse L1210 cells allografted in mouse assessed as tumor growth inhibition at 12.5 mg/kg relative to control; type: functional; in short: as §1
# L1210 [3] = test: Antitumor activity against mouse L1210 cells allografted in mouse assessed as tumor growth inhibition at 50 mg/kg relative to control; type: functional; in short: as §1
# Mus musculus [4] = test: Toxicity in mouse allografted with mouse L1210 cells assessed as change in body weight at 12.5 mg/kg relative to control; type: organism-based; parameters: dose 12.5 mg/kg; conditions: in vivo; in short: as §1
# Mus musculus [5] = test: Toxicity in mouse allografted with mouse L1210 cells assessed as survival at 25 mg/kg; type: organism-based; parameters: dose 25 mg/kg; conditions: in vivo; in short: as §1
# Mus musculus [6] = test: Toxicity in mouse allografted with mouse L1210 cells assessed as survival at 50 mg/kg; type: organism-based; parameters: dose 50 mg/kg; conditions: in vivo; in short: as §1
# Mus musculus [7] = test: Toxicity in mouse allografted with mouse L1210 cells assessed as change in body weight at 25 mg/kg relative to control; type: organism-based; parameters: dose 25 mg/kg; conditions: in vivo; in short: as §1
# Mus musculus [8] = test: Toxicity in mouse allografted with mouse L1210 cells assessed as survival at 12.5 mg/kg; type: organism-based; parameters: dose 12.5 mg/kg; conditions: in vivo; in short: as §1
# Mus musculus [9] = test: Toxicity in mouse allografted with mouse L1210 cells assessed as change in body weight at 6.25 mg/kg relative to control; type: organism-based; parameters: dose 6.25 mg/kg; conditions: in vivo; in short: as §1
# L1210 [10] = test: Antitumor activity against mouse L1210 cells allografted in mouse assessed as tumor growth inhibition at 25 mg/kg relative to control; type: functional; in short: as §1
# Mus musculus [11] = test: Toxicity in mouse allografted with mouse L1210 cells assessed as change in body weight at 100 mg/kg relative to control; type: organism-based; parameters: dose 100 mg/kg; conditions: in vivo; in short: as §1
# L1210 [12] = test: Antitumor activity against mouse L1210 cells allografted in mouse assessed as tumor growth inhibition at 6.25 mg/kg relative to control; type: functional
# In short: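 L1210 leukemia in mice, six per group; compound given as a suspension across a range of dose levels; activity expressed as T/C, with cures and weight loss recorded.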
# Mus musculus [13] = test: Toxicity in mouse allografted with mouse L1210 cells assessed as survival at 6.25 mg/kg; type: organism-based; parameters: dose 6.25 mg/kg; conditions: in vivo; in short: as §1
# Rattus norvegicus = organism: Rattus norvegicus; test: Inhibition of prolactin release in rat at 10 ug relative to control; type: functional
# Mus musculus [14] = test: Toxicity in mouse allografted with mouse L1210 cells assessed as survival at 200 mg/kg; type: organism-based; parameters: dose 200 mg/kg; conditions: in vivo; in short: as §1
# Mus musculus [15] = test: Toxicity in mouse allografted with mouse L1210 cells assessed as survival at 400 mg/kg; type: organism-based; parameters: dose 400 mg/kg; conditions: in vivo; in short: as §1
# L1210 [16] = test: Antitumor activity against mouse L1210 cells allografted in mouse assessed as tumor growth inhibition at 200 mg/kg relative to control; type: functional; in short: as §1
# Mus musculus [17] = test: Toxicity in mouse allografted with mouse L1210 cells assessed as change in body weight at 200 mg/kg relative to control; type: organism-based; parameters: dose 200 mg/kg; conditions: in vivo; in short: as §1
# Mus musculus [18] = test: Toxicity in mouse allografted with mouse L1210 cells assessed as survival at 100 mg/kg; type: organism-based; parameters: dose 100 mg/kg; conditions: in vivo; in short: as §1
# L1210 [19] = test: Antitumor activity against mouse L1210 cells allografted in mouse assessed as tumor growth inhibition at 100 mg/kg relative to control; type: functional; in short: as §1
# Mus musculus [20] = test: Toxicity in mouse allografted with mouse L1210 cells assessed as change in body weight at 400 mg/kg relative to control; type: organism-based; parameters: dose 400 mg/kg; conditions: in vivo; in short: as §1
# Mus musculus [21] = test: Toxicity in mouse allografted with mouse P388 cells assessed as survival at 25 mg/kg; type: organism-based; parameters: dose 25 mg/kg; conditions: in vivo
# P388 [22] = test: Antitumor activity against mouse P388 cells allografted in mouse assessed as tumor growth inhibition at 50 mg/kg relative to control; type: functional
# Mus musculus [23] = test: Toxicity in mouse allografted with mouse P388 cells assessed as change in body weight at 50 mg/kg relative to control; type: organism-based; parameters: dose 50 mg/kg; conditions: in vivo
# Mus musculus [24] = test: Toxicity in mouse allografted with mouse P388 cells assessed as survival at 50 mg/kg; type: organism-based; parameters: dose 50 mg/kg; conditions: in vivo
# P388 [25] = test: Antitumor activity against mouse P388 cells allografted in mouse assessed as tumor growth inhibition at 100 mg/kg relative to control; type: functional
# Mus musculus [26] = test: Toxicity in mouse allografted with mouse P388 cells assessed as change in body weight at 100 mg/kg relative to control; type: organism-based; parameters: dose 100 mg/kg; conditions: in vivo
# P388 [27] = test: Antitumor activity against mouse P388 cells allografted in mouse assessed as tumor growth inhibition at 25 mg/kg relative to control; type: functional
# L1210 [28] = test: Antitumor activity against mouse L1210 cells allografted in mouse assessed as tumor growth inhibition at 400 mg/kg relative to control; type: functional; in short: as §1
# Mus musculus [29] = test: Toxicity in mouse allografted with mouse P388 cells assessed as change in body weight at 25 mg/kg relative to control; type: organism-based; parameters: dose 25 mg/kg; conditions: in vivo
# Mus musculus [30] = test: Toxicity in mouse allografted with mouse P388 cells assessed as survival at 100 mg/kg; type: organism-based; parameters: dose 100 mg/kg; conditions: in vivo
SMILES,Activity (Mus musculus [1]) [g],T/C (L1210 [2]) [%],T/C (L1210 [3]) [%],Activity (Mus musculus [4]) [g],Activity (Mus musculus [5]),Activity (Mus musculus [6]),Activity (Mus musculus [7]) [g],T/C (L1210 [10]) [%],Activity (Mus musculus [11]) [g],inhibition (INH) (Rattus norvegicus) [%],also measured
C[C@H]1CC[C@H](NC(=O)N(CCCl)N=O)CC1,-4.8,256,327,-0.2,Non-toxic,Non-toxic,-3.4,301,-6.6,–,Activity (Mus musculus [8]): Not Active; Activity (Mus musculus [9]): 0.4 g; T/C (L1210 [12]): 187%; Activity (Mus musculus [13]): Non-toxic
CN1C[C@H](N)C[C@@H]2c3cccc4[nH]cc(c34)C[C@H]21,–,–,–,–,–,–,–,–,–,57,–
CN1C[C@H](NC(=O)N(CCCl)N=O)C[C@@H]2c3cccc4[nH]cc(c34)C[C@H]21,-2.8,119,154,-1.2,Non-toxic,Non-toxic,-1.4,137,-4,28,Activity (Mus musculus [14]): Non-toxic; Activity (Mus musculus [15]): Non-toxic; T/C (L1210 [16]): 390%; Activity (Mus musculus [17]): -6 g; Activity (Mus musculus [18]): Non-toxic; T/C (L1210 [19]): 248%; Activity (Mus musculus [20]): -7.6 g
CN1C[C@H](NC(=O)N(CCCl)N=O)C[C@@H]2c3cccc4c3c(cn4N=O)C[C@H]21,-2.2,105,121,-1.2,Non-toxic,Non-toxic,-1.8,117,-3.4,17,Activity (Mus musculus [21]): Non-toxic; Activity (Mus musculus [14]): Non-toxic; T/C (P388 [22]): 166%; Activity (Mus musculus [23]): 0 g; Activity (Mus musculus [15]): Non-toxic; Activity (Mus musculus [24]): Non-toxic; T/C (P388 [25]): 201%; Activity (Mus musculus [26]): -1.8 g; T/C (P388 [27]): 137%; T/C (L1210 [16]): 164%; Activity (Mus musculus [17]): -5.2 g; Activity (Mus musculus [18]): Non-toxic; T/C (L1210 [28]): 289%; Activity (Mus musculus [29]): -0.4 g; T/C (L1210 [19]): 144%; Activity (Mus musculus [20]): -6.4 g; Activity (Mus musculus [30]): Non-toxic
CN1CC(CO)=C[C@@H]2c3cccc4c3c(cn4N=O)C[C@H]21,–,–,–,–,–,–,–,–,–,36,–
CN1CC(COC(=O)NCCCl)=C[C@@H]2c3cccc4[nH]cc(c34)C[C@H]21,–,–,–,–,–,–,–,–,–,87,–
CN1CC(CO)=C[C@@H]2c3cccc4[nH]cc(c34)C[C@H]21,–,–,–,–,–,–,–,–,–,71,–
CC(C)[C@H]1C(=O)N2CCC[C@H]2[C@]2(O)O[C@](NC(=O)[C@@H]3C=C4c5cccc6[nH]cc(c56)C[C@H]4N(C)C3)(C(C)C)C(=O)N12 [ERGOCORNINE],–,–,–,–,–,–,–,–,–,88,–
CN1C[C@H](CC#N)C[C@@H]2c3cccc4[nH]c(Cl)c(c34)C[C@H]21 [LERGOTRILE],–,–,–,–,–,–,–,–,–,71,–
